In paper PMC4096303 (Journal of the American Chemical Society, 2013):
Blank lines part the entries; values can stand above or below the compound they belong to.

What was measured:
[1] = TEAC assay with cell lysates; format: biochemical; details: M17 human neuroblastoma cell lysates, relative to Trolox
Method in brief: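 M17 cells grown in 1:1 MEM/F12K with 10% FBS and penicillin/streptomycin to 80–90% confluence. Washed and harvested in cold PBS, pelleted, then sonicated on ice in 5 mM potassium phosphate pH 7.4 (0.9% NaCl, 0.1% glucose) and cleared at 10 000g, 4 °C. Supernatant mixed with test compound (0.045–0.330 mM), metmyoglobin, ABTS and H2O2; 5 min at room temperature; A750 read. TEAC taken as slope ratio versus Trolox; triplicate.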

[2] = 2-Deoxyribose assay; format: biochemical; details: ligand 125 µM, CuCl2 10 µM, absence and presence of Aβ (freshly prepared and aggregated)
[3] = Solution speciation studies of Cu; format: binding; details: pH 7.4, based on concentration of unchelated Cu(II)
Method in brief: (§1)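 Ligand and metal chloride mixed at M(II):L = 1:2: CuCl2 25 µM, or ZnCl2 50 or 250 µM depending on ligand. Titrated with small HCl aliquots, recording at least 30 UV–vis spectra over pH 2–9. Stability constants fitted from the spectra; speciation diagrams modelled to give metal-free Cu(II) or Zn(II) at pH 7.4.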

[4] = Solution speciation studies of Zn; format: binding; details: pH 7.4, based on concentration of unchelated Zn(II)
Method in brief: as §1

[5] = Trolox equivalent antioxidant capacity; format: biochemical; details: ABTS cation radicals in EtOH, factor
[6] = Parallel Artificial Membrane Permeability Assay adapted for BBB; format: in vitro ADME; details: PAMPA-BBB, 25 µM, pH 7.4, 4 h, ambient temperature
Method in brief: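 Test compound diluted in Prisma HT buffer, pH 7.4, to 25 µM final (1% DMSO) in donor wells, 11–12 replicates per compound. Acceptor PVDF filter coated with BBB-1 lipid; brain sink buffer in acceptor wells. Sandwich held 4 h at ambient temperature, unstirred. Absorbance read on a plate reader; −logPe averaged by software.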

[7] = UV-vis variable-pH titration; format: physicochemical; details: for pKa: Acidity constant (pKa), pH range 2–8
Method in brief: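 Test compound (50 µM) in 100 mM NaCl, 10 mM NaOH (pH 12) titrated with small HCl aliquots, recording at least 30 UV–vis spectra over pH 2–8. Acidity constants fitted from the spectra; speciation diagram modelled to give the species distribution at pH 7.4.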

[8] = Metal selectivity competition experiments by UV-vis; format: binding; details: stoichiometric ratios; 50 µM ligand, pH 7.4
Method in brief: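 Ligand at 50 µM (1% DMSO) in Chelex-treated 20 mM HEPES, pH 7.4, 150 mM NaCl. It was first given 1 or 20 equiv of MgCl2, CaCl2, MnCl2, FeCl2, CoCl2, NiCl2 or CuCl2, then ZnCl2 (50 µM). Fe(II) samples were kept anaerobic by N2 purge. UV–vis spectra were recorded after 5 min at room temperature.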

[9] = In vitro metabolic stability, human liver microsomes; format: in vitro ADME
Method in brief: (§2)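 Liver microsomes incubated with test compound at 1 µM, 37 °C, with ketanserin as reference compound; half-life (t1/2) determined.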

[10] = system: preformed aggregates of Aβ and metal–Aβ; assay: Aβ disaggregation experiment; format: biochemical; details: aggregates preformed 24 h, compound 50 µM, gel/TEM
Method in brief: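 Aβ40 or Aβ42 (25 µM) in Chelex-treated HEPES/NaCl buffer, pH 6.6 for Cu(II) or 7.4 for Zn(II), with or without CuCl2 or ZnCl2 (25 µM). Aggregated 24 h at 37 °C with agitation. Test compound then added (50 µM) and incubated 4, 8 and 24 h at 37 °C with agitation. Analysed by Tris–tricine gel/Western blot (6E10 antibody) and by uranyl acetate-stained TEM.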

[11] = biological target: Aβ40/Aβ42 (Homo sapiens, UniProt P05067); assay: Aβ aggregation inhibition experiment; format: biochemical; details: Aβ 25 µM
Method in brief: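 Aβ stock made in 1% NH4OH, diluted with ddH2O and quantified by A280. Test compound (50 µM, 1% DMSO) added with or without CuCl2/ZnCl2 (25 µM), 37 °C, constant agitation, 4, 8, 24 h. Read by 10–20% Tris–tricine gel, nitrocellulose transfer, anti-Aβ 6E10 Western blot, and TEM.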

[12] = system: N2aAPPswe or N2a cells; assay: Cell viability by MTT assay, Aβ- or metal-Aβ-induced toxicity; format: cell-based, murine; details: 10 µM, 24 h, both N2a and N2aAPPswe cells
Method in brief: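 Cells kept at 37 °C under 5% CO2 and seeded at 15 000 cells/well. Given CuCl2 or ZnCl2 (10 µM) plus test compound (10 µM final, 1% DMSO) for 24 h. MTT was added for 4 h at 37 °C and formazan dissolved overnight in acidic DMF/SDS. Absorbance read at 600 nm; viability expressed relative to DMSO-only cells; n = 3.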

[13] = In vitro metabolic stability, mouse liver microsomes; format: in vitro ADME
Method in brief: as §2

[14] = Brain uptake study; format: in vivo, male CD1 mice; details: male, CD1, mouse, oral, 10 mg/kg
Method in brief: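 Single 10 mg/kg oral gavage dose in sterile water to male CD1 mice, n = 3. Blood was drawn 5 min post-dose by retro-orbital or cardiac puncture into K2EDTA. Plasma was spun at 2000g for 5 min at 4 °C. Samples underwent protein precipitation and LC-MS/MS; LLOQ 1 ng/mL plasma, 4 ng/mL brain.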

[15] = biological target: Aβ42 (Homo sapiens, UniProt P05067); assay: Ion mobility-mass spectrometry of early Aβ42 oligomerization; format: biochemical; details: IM–MS
Method in brief: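 Lyophilized Aβ42 dissolved in 10 mM ammonium acetate, pH 7.4, to a final peptide concentration of 10 µM. Analysed by ion mobility on a traveling-wave Q-TOF mass spectrometer.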

[16] = In vitro metabolic stability, rat liver microsomes; format: in vitro ADME
Method in brief: as §2

Aβ42, sequence (P05067 672-713): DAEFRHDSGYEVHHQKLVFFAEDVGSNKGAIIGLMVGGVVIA
Aβ40/Aβ42, sequence (P05067 672-711 limits assumed): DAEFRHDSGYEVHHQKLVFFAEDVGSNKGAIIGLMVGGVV

SMILES: Cc1c(C)c2c(c(C)c1O)CCC(C)(C(=O)O)O2 (stereo not drawn) [Trolox, 6-hydroxy-2,5,7,8-tetramethylchroman-2-carboxylic acid]
Antioxidant capacity (TEAC value) in cell lysates [1]: 1.00 ± 0.08

SMILES: CN(C)c1ccc(O)c(CNc2cccc3ccc(CO)nc23)c1 [ML, 4-(dimethylamino)-2-(((2-(hydroxymethyl)quinolin-8-yl)-amino)-methyl)phenol]
Copper-mediated generation of hydroxyl radicals [2]: significantly reduced | Dissociation constant (Kd) with Cu(II) [3]: picomolar range | Dissociation constant (Kd) with Zn(II) [4]: nanomolar range | Free radical scavenging (TEAC) in solution relative to DAP, 1 and Trolox [5]: ca. 2.6 | Antioxidant capacity (TEAC value) in cell lysates [1]: 1.41 ± 0.15 | −logPe [6]: 4.49 (±0.01) | pKa ([7]; first of three printed): 2.63 | pKa ([7]; second of three printed): 3.97 | pKa ([7]; third of three printed): 6.23 | Neutral form at physiological pH ([7]; pH 7.4, solution speciation diagram based on the acidity constants): ca. 94% | Selectivity toward Zn(II) over other divalent metal ions [8]: relatively selective for Zn(II) over Mg(II), Ca(II), or Mn(II) | half-life at 1 µM [9]: < 30 min | Effect on preformed metal-free and metal-treated Aβ aggregates [10]: could transform preformed aggregates into relatively smaller, amorphous conformations | Effect on metal-induced Aβ aggregation ([11]; CuCl2 or ZnCl2 25 µM, compound 50 µM, 37 °C): noticeable effects on the modulation of metal-induced Aβ aggregation | Effect on metal-free Aβ40/Aβ42 aggregation ([11]; compound 50 µM, 4, 8, 24 h, 37 °C): could direct the production of Aβ species with a wide range of MW | Cell survival, compound with and without metal ions (no Aβ) [12]: ca. 85% | half-life at 1 µM [13]: < 30 min | concentration at 5 min ([14]; brain): 14.3 ± 4 ng/g | concentration at 5 min ([14]; plasma): 5.91 ± 1.24 ng/mL | Inhibition of Aβ42 dodecamer formation ([15]; 1:5 mixture of Aβ42 and ML): completely | Inhibition of Aβ42 hexamer formation ([15]; 1:5 mixture of Aβ42 and ML): partially | Disaggregation of preformed Aβ42 dodecamers ([15]; Aβ42 on ice ca. 4 h, then ML added (1:5)): disaggregates preformed dodecamers | half-life at 1 µM [16]: < 30 min

Dissociation constant (Kd) with Cu(II) [3]: micromolar range | Dissociation constant (Kd) with Zn(II) [4]: micromolar range | −logPe [6]: 4.70 (±0.01)
SMILES: Nc1cccc2ccc(CO)nc12 [Compound 1, (8-aminoquinolin-2-yl)methanol, reference compound]
Antioxidant capacity (TEAC value) in cell lysates [1]: 0.86 ± 0.10 | Effect on preformed metal-free and metal-treated Aβ aggregates [10]: no discernible difference

SMILES: CN(C)c1ccc(O)cc1 [DAP, 4-(dimethylamino)phenol, reference compound]
Effect on Zn(II)-triggered Aβ aggregation ([11]; ZnCl2 25 µM, compound 50 µM, pH 7.4): influenced Zn(II)-triggered Aβ aggregation, similar to ML
